Shown is part of a subset that was picked to be rich in hits.
INS promoter act – activators of insulin promoter-driven GFP, primary screen, imaging, TRM-6 cells, eGFP reporter, cell count; plate-scaled: unstimulated 0, stimulated control 100; activation, % at 2 µM; 130,000 tested, 0.81% active;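 active = activation at 2 µM above a set limit, confirmed on inspection of the cell images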;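 also: share of cells whose green reporter signal exceeds an intensity cutoff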
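System: human fetal islet-derived TRM-6 cells with tamoxifen-inducible insulin promoter–eGFP reporter; input: seeding density of 1,000 cells per well; buffer or medium: Low-glucose (5.5 mM) medium with tamoxifen; incubation: compound exposure 48 h, 37 °C; measured by: high-content imaging of fixed cells with Hoechst nuclear stain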
Of the large screens only hits and unclear results are named; the others gave an inactive call.

COCCNC(=O)COc1ccc(Br)cc1Cl	none
O=C(NN1C(=O)c2ccccc2C1=O)c1ccccc1[N+](=O)[O-]	none
COC(=O)C(C(=O)NCC1CCCO1)C1CCCCCC1 (configuration not stated)	none
CSc1nc(=O)n2cc(C)ccc2n1	none
Cc1cccc(-n2c(C)cc(C=C3C(=O)c4ccccc4C3=O)c2C)c1	none
CC(=O)c1c(C(C)=O)c(C)n(-c2ccc(O)cc2)c1C	none
Cc1ccc(NS(=O)(=O)c2ccc(CCC(=O)N3CCOCC3)cc2)cc1	none
O=C(O)C(NS(=O)(=O)c1ccc(F)cc1)c1ccccc1 (configuration not stated)	none
COc1cc(N2CCCC2)c(OC)cc1/C=C1/NC(=S)NC1=O	none
CN(C(=O)CSc1nc(-c2ccccc2)cn1N)C(c1ccccc1)c1ccccc1	INS promoter act 82.1
CCc1cc(SC#N)cc(CC)c1NC(=O)CCl	none
CCOC(=O)N1CCC(N(CCN(C)C)C(=S)Nc2ccc(OCC)cc2)CC1	none
O=C(CCCN1C(=O)c2ccccc2C1=O)NC1=NCCS1	none
O=C(COC(=O)CC(c1ccccc1)c1ccccc1)Nc1c(F)cccc1F	none
C=CCNC(=O)COc1cc(C)ccc1C	none
CCCCOC(=O)c1ccc(NC(=S)NC(=O)c2c(Br)c(C)nn2C)cc1	none
O=C(N=C1SCC(=O)N1c1ccccc1)c1ccco1	none
Cc1cccc(-c2nc(CS(=O)CC(=O)NCC3CCCO3)c(C)o2)c1 (configuration not stated)	none
COCCSc1nnc(NC(=O)c2cc(C(=O)OC)cc([N+](=O)[O-])c2)s1	none
Cc1cc(C)nc(NC(=O)CSc2nc3ccccc3o2)n1	none
Cn1c(COc2ccccc2)nnc1SCc1nc2ccccc2[nH]1	none
Nn1c(SCC(=O)N2CCOCC2)nnc1-c1ccccc1Cl	INS promoter act 111.1
O=C(COC(=O)c1cccnc1Cl)NCc1ccco1	none
COc1ccc(/C=C2\SC(=O)NC2=S)cc1OC	none
Cc1noc(C)c1CSc1nnc(C)c(=O)[nH]1	none
Cc1cc(C)nc(SCC(=O)n2c3c(c4ccccc42)CCCC3)n1	none
COc1ccccc1N1CCN(c2nc3c(C)cccn3c(=O)c2C=O)CC1	none
CCOC(=O)CSc1ccc(S(=O)(=O)N(C)C2CCCCC2)cc1[N+](=O)[O-]	none
CC1=NN(c2ccccc2)C(=O)/C1=C/C=C/c1ccc(N(C)C)cc1	none
COc1ccccc1CN1C(=O)c2ccccc2C1C(=O)NC1CCC(C)CC1 (configuration not stated)	none
CCc1nnc(NS(=O)(=O)c2ccc(NC(=O)/C=C/c3ccc(F)cc3)cc2)s1	INS promoter act 275.0
O=C(NCc1cccnc1)c1cccn1-c1ncc(C(F)(F)F)cc1Cl	none
Cc1cccc(CSCCNC(=O)c2ccc(CN3CCOCC3)cc2)c1	none
CC(=O)c1ccc(NC(=O)C(C)NCc2ccccc2Cl)cc1 (configuration not stated)	none
O=C1C(=Cc2cccs2)C(=O)c2ccccc21	none
O=C(COC(=O)CCSc1ccccc1)NCc1ccc(F)cc1	none
O=c1c2ccccc2nc(SCc2nc(-c3ccccc3)no2)n1-c1ccc(F)cc1	none
CC(C)Cc1ccc(/C=C/C(=O)N2CCCCC2)cc1	none
CCN1/C(=C/C(C)=C/c2sc3ccccc3[n+]2CC)Sc2ccccc21	INS promoter act 640.7
Cc1ccc(N(c2ncnc(N)c2[N+](=O)[O-])C2CCCCC2)cc1	none
CCOc1ccc(CN2C(=O)c3ccccc3C2C(=O)NCc2cccnc2)cc1 (configuration not stated)	none
CSc1ccc(OC2CCCCC2NS(=O)(=O)c2ccc(Cl)cc2)cc1 (configuration not stated)	none
O=C(CSc1ncn(-c2ccccc2)n1)Nc1nccs1	none
COc1ccc(C(C)NC(=O)Cc2ccc(Br)cc2)cc1 (configuration not stated)	none
O=C(Cc1cccs1)Nc1ccc(S(=O)(=O)N2CCCCC2)cc1	none
CN(/C=C1/C(=O)CNC1=O)CCO	none
Cc1ccc(C2=NNC(=O)C(P(=O)(c3ccccc3)c3ccccc3)C2)cc1 (configuration not stated)	none
CCc1nc(SCC(=O)Nc2nnc(CC)s2)c2c(C)c(C)sc2n1	INS promoter act 254
CC(=O)c1ccc(NC(=O)Nc2ccccc2)cc1	none
Cc1sc2ncn(Cc3ccccc3F)c(=O)c2c1C	none
O=C(CNC(=S)N(Cc1ccccc1F)C1CCCCC1)NCCCN1CCOCC1	none
CCOC(=O)C1CCN(S(=O)(=O)c2ccc(C)c(C)c2)CC1	INS promoter act 206.3
CN1CCN(C(=O)CSc2ccc(C(F)(F)F)cc2[N+](=O)[O-])CC1	none
O=C(NCc1ccco1)C1CN(S(=O)(=O)c2ccccc2)CCN1S(=O)(=O)c1ccccc1 (configuration not stated)	none
O=C(Nc1ccc(NS(=O)(=O)c2ccccc2)cc1)c1cccnc1	none
Clc1ccc(OCc2nnc(-c3ccccc3Br)o2)c(Cl)c1	INS promoter act 120
O=C(O)CC1S/C(=N/N=C/c2ccc([N+](=O)[O-])cc2)N(c2ccc(O)cc2)C1=O (configuration not stated)	none
O=C(Nc1ccccc1)OCc1cncs1	none
CCOC(=O)Cc1csc(NS(=O)(=O)c2ccc(F)cc2)n1	none
COc1cccc(CSc2nnc(-c3ccc(F)cc3)o2)c1	none
COc1cc(N2CCCC2)c(OC)cc1/C=C(/C#N)c1ccc(Br)cc1	INS promoter act 86.7
O/N=C/C1=C(Cl)c2ccccc2CC1	none
Clc1ccc(OCc2nc(-c3ccncc3)no2)c(Cl)c1	none
CCOC(=O)/C(C#N)=C\C=C1C=CN(C)C=C1	INS promoter act 110
O=C(Nc1cccc2c1C(=O)NC2=O)c1ccc(N2C(=O)CCC2=O)cc1	none
O=C(CNC(=O)c1ccccc1)OCc1ccc([N+](=O)[O-])cc1	none
O=C(O)c1cn(Cc2ccccc2Cl)c2ccc(S(=O)(=O)N3CCOCC3)cc2c1=O	none
COc1cccc(S(=O)(=O)Nc2cccc(C(=O)N3CCOCC3)c2)c1	INS promoter act 466
CC1(C(=O)NCCN2CCOCC2)C=CC2(CCCCC2)N1C(=O)c1ccccc1 (configuration not stated)	none
COc1ccccc1NS(=O)(=O)c1ccc(N/N=C/c2c(C)nn(-c3ccccc3)c2N2CCCC2)c([N+](=O)[O-])c1	none
O=C(O)c1cc(S(=O)(=O)Nc2ccc3c(c2)OCCO3)c(Cl)cc1Cl	INS promoter act 150
Cn1c(SCc2cc(=O)[nH]c3ccccc23)nnc1-c1ccc(Br)cc1	none
O=S(=O)(NCc1ccco1)N1CCOCC1	INS promoter act 494
CC(=O)Oc1ccc2c(c1)cc(C)n2C	none
COc1ccc(-c2[nH]nc3c2C(c2ccc(OC(=O)N4CCOCC4)cc2)C(C#N)=C(N)O3)cc1 (configuration not stated)	none
CC(C)(C)NC(=S)NCc1cccnc1	none
Cc1[nH]c(=O)[nH]c(=O)c1S(=O)(=O)N1CCC(C(=O)N2CCN(Cc3ccccc3)CC2)CC1	none
COc1cccc(C(=O)C2CCCN(Cc3cn(CC(N)=O)c4ccccc34)C2)c1 (configuration not stated)	none
O=C(Nc1cc(C(F)(F)F)ccc1-n1cncn1)c1ccc(-c2ccccc2)cc1	INS promoter act 78
O=C1/C(=C\c2ccco2)SC(=S)N1Cc1ccccc1	INS promoter act 150
Cc1ccc(CNC(=O)C(Cc2ccccc2)NS(=O)(=O)c2cccs2)cc1 (configuration not stated)	INS promoter act 96.4

Assay outcomes from PubChem BioAssay.
